Source: PubChem BioAssay (several laboratories)
In the library only some 1.2% were active in any assay of this set; here they are far more common.
S1P3 antag: S1P3 receptor antagonists, primary screen, cell-based. hit rate 0.27% among 170,000. Sphingosine 1-phosphate receptor 3 (Homo sapiens), Q99500. AID 485, 2006. inhibition, % at 4.98 µM. CHO S1P3 NFAT-BLA reporter, FRET fluorescence, antagonist mode;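 active means inhibition above the plate cutoff, the mean inhibition of test wells on that plate plus 3 SD, cut at about 28% in these data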;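 further: cells challenged with S1P at its EC80 of 0.8 µM; blue over green emission ratio from cleaved BLA substrate after 4 h stimulation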
Target sequence (Q99500 whole entry, looked up): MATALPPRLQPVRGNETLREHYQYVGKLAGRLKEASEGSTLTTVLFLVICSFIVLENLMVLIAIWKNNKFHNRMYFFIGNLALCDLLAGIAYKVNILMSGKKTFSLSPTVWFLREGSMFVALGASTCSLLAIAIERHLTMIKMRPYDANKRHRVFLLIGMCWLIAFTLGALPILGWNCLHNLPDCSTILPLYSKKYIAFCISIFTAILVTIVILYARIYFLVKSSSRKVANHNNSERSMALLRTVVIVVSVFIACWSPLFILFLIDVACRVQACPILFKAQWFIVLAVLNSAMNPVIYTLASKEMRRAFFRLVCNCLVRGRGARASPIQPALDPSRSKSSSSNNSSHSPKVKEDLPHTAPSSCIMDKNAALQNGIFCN
Biofilm kill mix: clotrimazole potentiators killing C. albicans biofilm, primary screen, 4-compound mixtures | C. albicans biofilm persisters + clotrimazole, fluorescence viability; primary screen in compound mixtures of four per well | inhibition, % at 7.6 µM | hit rate 0.02% among 120,000 | AID 1242, 2008;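 active means inhibition above 30.3% in the primary screen of four-compound pools, then above 30% when the compound was retested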;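 further: compounds exposed to preformed 24 h biofilms for 48 h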
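Probe or stimulus – Clotrimazole 50 µg/mL co-treatment · System – C. albicans biofilms · Schedule – 24 h biofilm formation, then 48 h compound exposure, 37 °C · Evaluation – percent inhibition of biofilm viability · Technique – 2-h Alamar Blue fluorescence, 535/590 nm excitation/emission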
S1P4 antag: S1P4 receptor antagonists, primary screen, cell-based. hit rate 0.26% among 220,000. S1P4-expressing cells, antagonist mode, reporter read-out. inhibition, % at 4.98 µM; in the data active means inhibition above about 29%
S1P4 agonist: S1P4 receptor agonists, primary screen, cell-based | S1P4-expressing cell line, agonist reporter assay | Sphingosine 1-phosphate receptor 4 (Homo sapiens), O95977 | activation, % at 4.98 µM | AID 1509, 2009 | hit rate 0.35% among 220,000; in the data active means activation above about 11%
HMGR II inh: inhibitors of E. faecalis class II HMGR, primary screen, biochemical, Enterococcus faecalis | HMG-CoA reductase (Enterococcus faecalis, mvaE) | purified E. faecalis HMGR, NADPH absorbance 340 nm kinetic | inhibition, % at 10 µM | hit rate 0.41% among 190,000 | AID 1066, 2008;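 active means inhibition above a set limit, the median over all tested compounds plus 3 SD, cut at about 9.5% in these data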;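 further: enzyme runs in reverse so mevalonate oxidation gives rising NADPH absorbance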
Rad51 HR inh: human RAD51 strand exchange inhibitors, primary screen, biochemical, fluorescence; DNA repair protein RAD51 homolog 1 (Homo sapiens), Q06609; hit rate 0.085% among 200,000; inhibition, % at 10 µM; hRad51 DNA strand exchange, fluorescence dequenching;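 active means inhibition above 40% at the single screening dose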
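material = hRad51 filaments on single-stranded DNA | reagent = Donor/quencher-labelled 47-bp dsDNA substrate | compound = 10 µM final, single point | schedule = strand-exchange reaction 15 min at room temperature | measured by = fluorescein emission 520 nm, excitation 485 nm | read-out basis = % inhibition versus plate control and blank means | benchmarks = plate controls and plate blanks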
S1P4 ag conf: S1P4 receptor agonists, retest, confirmation, cell-based, high throughput; activation, % at 4.98 µM; S1P4 agonist cell-based reporter assay; shares compounds with S1P4 agonist; AID 1523, 2009; hit rate 7% among 740; in the data active means activation above about 12%
S1P1 agonist: S1P1 receptor agonists, human, counter-screen for S1P4 agonist project, cell-based | shares compounds with S1P4 agonist | S1P1 agonist cell-based assay, activation | activation, % at 4.98 µM | hit rate 4% among 740; in the data active means activation above about 21%
Hits are given with their value; – = inactive; · = not tested or not shown.

SMILES	S1P3 antag	Biofilm kill mix	S1P4 antag	S1P4 agonist	HMGR II inh	Rad51 HR inh	S1P4 ag conf	S1P1 agonist
C=CCNC(=S)N/N=C/c1ccc(C)cc1C	–	–	–	48	–	–	–	–
O=C(COc1ccc2ccccc2c1)NNC(=O)Cc1ccccc1	–	–	–	13.0	–	–	–	–
CCOc1cc(S(=O)(=O)NCCc2ccc(OC)c(OC)c2)c(OCC)cc1-n1cnnn1	·	·	–	73	–	–	–	–
CCC(C)(C)n1nnnc1C(c1cccnc1)N1CCN(c2cccc(C(F)(F)F)c2)CC1 (stereo not drawn)	·	·	–	15.1	–	–	–	–
Cc1c(CNCCC2=CCCCC2)c(C(=O)O)c(C)n1Cc1ccccc1	–	–	–	–	–	·	·	·
Cc1ccc(NC(=O)C2CCCN2C(=O)Oc2ccccc2)cc1 (stereo not drawn)	–	·	–	14	–	–	–	–
O=[N+]([O-])c1cc(S(=O)(=O)NCCN2CCOCC2)ccc1Sc1nnnn1-c1ccccc1	–	–	–	–	–	·	·	·
CCCN(CCC)S(=O)(=O)c1ccc(C(=O)Nc2nc3c(s2)CCc2ccccc2-3)cc1	–	–	–	28.9	–	–	–	–
O=[N+]([O-])c1ccc2[nH]c3c(c2c1)CCCC3	–	–	–	15.1	–	–	–	–
CSc1nc(N)c(C#N)c(-c2ccc(Cl)cc2)c1C#N	–	·	–	11.2	–	–	–	–
O=C(CN1C(=O)c2ccccc2C1=O)NN1C(=O)c2ccccc2C1=O	·	·	–	–	·	·	·	·
COc1ccc(N=c2oc3cc(O)ccc3cc2C(=O)NCC2CCCO2)cc1 (stereo not drawn)	–	·	–	12.0	–	–	–	–
COc1ccc2c(CC(=O)Nc3ccccc3OC)coc2c1	–	–	–	–	–	–	·	·
CCCN(CCC)C(=O)CC(c1ccccc1)c1cc(C)ccc1O (stereo not drawn)	·	·	–	51	–	–	–	–
CCC(=O)N1CCc2cc(S(=O)(=O)NCCC(=O)N3CC=C(c4ccccc4)CC3)ccc21	·	·	–	–	–	–	·	·
NC(=O)CSc1nnc(C2CC2)n1-c1ccccc1	·	·	–	–	–	–	·	·
Cc1cccc(OCC(=O)Nc2ncn[nH]2)c1C	–	–	–	24.4	·	–	–	–
Cc1ccc2[nH]c3c(=O)n(CCC4=CCCCC4)cnc3c2c1	·	·	–	–	–	–	·	·
Cc1cc(C)n(-c2ccc(C(=O)Nc3sccc3C(N)=O)cc2)n1	–	·	–	12	–	–	21	–
CNC(=O)c1[nH]cnc1C(=O)N[C@@H](Cc1ccccc1)C(=O)OC(C)(C)C	–	–	–	–	–	–	·	·
Cc1cc(-n2c(=O)c(C#N)cc3c(=O)n4ccccc4nc32)no1	–	·	–	28	–	–	20	34
COC(=O)c1ccsc1NC(=O)C1COc2ccccc2O1 (stereo not drawn)	–	·	–	–	–	–	·	·
COc1ccc(C2=NOC(C(=O)NC(C)(C)C)C2)cc1 (stereo not drawn)	–	·	–	23	–	–	–	–
CCn1c(=O)c([N+](=O)[O-])c(Cl)c2ccccc21	–	–	–	–	–	–	·	·
COc1ccc(NC(=S)N2CCN(c3ccccn3)CC2)cc1OC	–	–	–	28	–	–	–	–
SMILES	S1P3 antag	Biofilm kill mix	S1P4 antag	S1P4 agonist	HMGR II inh	Rad51 HR inh	S1P4 ag conf	S1P1 agonist
CCOc1ccc(N2C(=O)CSC23CCCCC3)cc1	–	·	–	–	–	–	·	·
O=C(NNc1c2ccccc2nc2ccccc12)C12CC3CC(CC(C3)C1)C2	–	–	–	13.0	·	·	–	–
CC1(C)CC(=O)C2=C(C1)N=c1s/c(=C/c3ccc(F)c(F)c3)c(=O)n1C2c1ccc(F)cc1 (stereo not drawn)	·	·	–	–	–	–	·	·
Cc1cc(C2=NNC(=NC3CC3)SC2)c(C)n1-c1c(C)n(C)n(-c2ccccc2)c1=O	–	–	–	15	–	·	–	–
CCCCn1c(C(C)NC(=O)c2cccs2)nc2ccccc21 (stereo not drawn)	·	·	–	–	–	–	·	·
CCNC(=S)N(CCc1cccc(C)c1)Cc1cc2cc(OC)c(OC)cc2[nH]c1=O	–	–	–	51	–	·	–	–
Nc1nc(Nc2ccc(Cl)cc2Cl)nc(C(F)(F)F)n1	–	·	–	30	–	–	27	–
CC(C)(C)c1ccc(N2C(=O)CSC2c2cccnc2)cc1 (stereo not drawn)	–	–	–	99	·	–	–	–
CCn1cnc2sc(C(=O)N3CCN(Cc4ccc5c(c4)OCO5)CC3)c(C)c2c1=O	–	·	–	–	–	·	·	·
Clc1ccc(C2CC(c3cccs3)n3ncnc3N2)c(Cl)c1 (stereo not drawn)	–	–	–	27	–	·	–	–
Cc1ccc(NC(=S)N(N)CCO)cc1	–	–	–	–	–	–	·	·
COCCn1c(=NC(=O)c2cc(Cl)sc2Cl)sc2cc(S(N)(=O)=O)ccc21	–	–	–	–	–	–	·	·
CC(Oc1ccccc1)C(=O)Nc1cccc(F)c1 (stereo not drawn)	·	·	–	–	–	–	·	·
Cn1cnc2cc(NC(=O)c3ccco3)ccc21	–	·	–	61	–	–	–	–
Clc1ccc(C2=NN(c3ccccc3)C(c3ccco3)C2)cc1 (stereo not drawn)	–	–	–	20.4	·	·	14.2	30.3
COc1ccc(C)cc1NC(=O)c1ccc2c(SCC(=O)O)c3c(nc2c1)CCCC3	–	–	–	45.4	·	–	–	–
CCC[C@@H]1CCCO[C@@](C(=O)NCc2ccc(S(C)(=O)=O)cc2)(C(F)(F)F)C1	·	·	·	·	·	–	·	·
Nc1cccc(C(=O)O)c1	–	–	–	–	–	–	·	·
CCN(CC(=O)Nc1cc(C)nn1-c1nc(C)cc(C)n1)Cc1ccccc1	·	·	–	194.8	–	·	–	–
Cc1ccc(NC(=O)Cn2cc3c(n2)CCC(C)C3)cc1 (stereo not drawn)	–	·	–	27.1	–	–	–	–
COc1cccc(C2C3=C(CCCC3=O)NC3=C2C(=O)c2ccccc23)c1 (stereo not drawn)	–	–	–	12.9	–	–	–	–
CN(C)c1ccc(/C=C2\CCC/C(=C\c3ccccc3)C2=O)cc1	–	–	–	–	–	–	·	·
Cc1cc(N2CCCC(C(=O)Nc3cccc(Cl)c3)C2)n2ncnc2n1 (stereo not drawn)	–	–	–	–	–	–	·	·
COc1cccc(-n2nnc3c(=O)n(CC(=O)NCC4CCCO4)cnc32)c1 (stereo not drawn)	–	·	–	–	–	–	·	·
